pIC50: −log10 of the molar value.
Experiments:
Format in all cases: tissue-based
[1] = molecular target: Calcium-activated potassium channel subunit alpha-1 (Rattus norvegicus) (UniProt Q62976); assay: (§1) Activation of BK channel in Wistar rat thoracic aorta assessed as relaxation of KCl-induced contraction
How it was run: (§2)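 Endothelium-denuded aortic rings in Tyrode at 37 °C, gassed 95% O2/5% CO2. Denudation was confirmed by under 10% acetylcholine relaxation of KCl 20 mM tone. Rings were precontracted with KCl 20 mM, then given cumulative 3-fold increasing concentrations from 10 nM (DMSO stock, diluted in Tyrode). Efficacy was maximal relaxation as % of KCl tone; pIC50 was derived only when efficacy was ≥55%. 5-10 experiments.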

[2] = molecular target: Calcium-activated potassium channel subunit alpha-1 (Rattus norvegicus, UniProt Q62976); assay: as §1; how it was run: as §2
Calcium-activated potassium channel subunit alpha-1, sequence (Q62976 whole entry): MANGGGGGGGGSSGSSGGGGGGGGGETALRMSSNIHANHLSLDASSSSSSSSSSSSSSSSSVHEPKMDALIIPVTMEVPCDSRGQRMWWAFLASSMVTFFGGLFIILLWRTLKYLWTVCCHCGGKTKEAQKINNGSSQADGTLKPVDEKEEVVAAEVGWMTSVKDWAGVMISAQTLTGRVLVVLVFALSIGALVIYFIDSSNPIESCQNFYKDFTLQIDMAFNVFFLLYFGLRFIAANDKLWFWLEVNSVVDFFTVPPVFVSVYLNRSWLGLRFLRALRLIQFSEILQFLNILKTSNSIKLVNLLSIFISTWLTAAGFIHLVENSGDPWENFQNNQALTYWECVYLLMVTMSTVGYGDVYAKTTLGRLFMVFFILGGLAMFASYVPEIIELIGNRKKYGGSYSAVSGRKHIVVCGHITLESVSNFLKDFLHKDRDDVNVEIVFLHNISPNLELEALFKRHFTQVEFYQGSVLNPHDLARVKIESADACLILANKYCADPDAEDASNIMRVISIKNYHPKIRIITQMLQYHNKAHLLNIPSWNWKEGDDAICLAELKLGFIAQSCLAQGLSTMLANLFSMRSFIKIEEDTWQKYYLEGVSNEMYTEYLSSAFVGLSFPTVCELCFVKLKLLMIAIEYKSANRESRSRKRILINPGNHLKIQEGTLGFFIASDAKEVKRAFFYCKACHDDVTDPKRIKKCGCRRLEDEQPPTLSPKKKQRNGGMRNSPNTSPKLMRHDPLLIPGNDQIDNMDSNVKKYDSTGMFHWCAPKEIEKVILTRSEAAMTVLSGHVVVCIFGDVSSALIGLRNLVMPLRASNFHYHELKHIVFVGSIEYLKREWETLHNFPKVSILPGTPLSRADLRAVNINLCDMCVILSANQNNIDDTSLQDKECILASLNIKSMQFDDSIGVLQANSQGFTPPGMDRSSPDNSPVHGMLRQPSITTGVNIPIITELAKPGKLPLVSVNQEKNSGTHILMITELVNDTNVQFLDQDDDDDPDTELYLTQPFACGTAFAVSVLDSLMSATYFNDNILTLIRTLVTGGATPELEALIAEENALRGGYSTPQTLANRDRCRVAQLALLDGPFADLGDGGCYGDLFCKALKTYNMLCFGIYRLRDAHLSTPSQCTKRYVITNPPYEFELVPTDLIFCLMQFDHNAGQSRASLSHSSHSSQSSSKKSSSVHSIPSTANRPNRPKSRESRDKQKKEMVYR

[3] = molecular target: Calcium-activated potassium channel subunit alpha-1 (Rattus norvegicus) (UniProt Q62976); assay: Activation of BK channel in Wistar rat thoracic aorta assessed as relaxation of KCl-induced contraction in presence of potassium channel blocker TEAC
How it was run: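 Endothelium-denuded aortic rings in gassed Tyrode at 37 °C, incubated with tetraethylammonium chloride 10 mM for 20 min before KCl 20 mM precontraction. Cumulative 3-fold increasing concentrations from 10 nM were added at the plateau. Relaxation was expressed as % of KCl tone, with pIC50 as the negative log molar concentration halving the tone. 5-10 experiments.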

Calcium-activated potassium channel subunit alpha-1 (Rattus norvegicus), sequence (Q62976 whole entry): as above

Work on `Cc1c(C(=O)Nc2ccccc2O)nnn1Cc1ccccc1O` yielded an Emax [1] of 81% and a pIC50 [2] of 4.69.

In the case of `Cc1c(C(=O)Nc2ccccc2O)nnn1Cc1ccccc1Cl`, the Emax [1] was 52%.

`Cc1c(C(=O)Nc2ccccc2)nnn1Cc1ccccc1O` gave an Emax [1] of 89%, a pIC50 [2] of 4.75 and an Emax [3] of 37%.

`Cc1c(C(=O)Nc2ccccc2O)nnn1Cc1ccccc1F` was tested, and the Emax [1] was 35%.

Work on `Cc1c(C(=O)NCc2ccccc2)nnn1Cc1ccccc1O` yielded an Emax [1] of 48%.

In the case of `O=c1[nH]c2cc(C(F)(F)F)ccc2n1-c1cc(C(F)(F)F)ccc1O`, the Emax [1] was 94% and the pIC50 [2] was 5.29.

`Cc1c(C(=O)Nc2ccc(Cl)cc2)nnn1Cc1ccccc1O` gave an Emax [1] of 53%.

For `Cc1c(C(=O)NCc2ccccc2Cl)nnn1Cc1ccccc1O`, the Emax [1] was 51%.

`Cc1c(C(=O)NCc2ccccc2O)nnn1Cc1ccccc1O` showed an Emax [1] of 76% and a pIC50 [2] of 4.66.

With `Cc1c(C(=O)NCc2ccccc2O)nnn1Cc1ccccc1F` the Emax [1] was 24%.

For `Cc1c(C(=O)NCc2ccccc2O)nnn1Cc1ccccc1Cl`, the Emax [1] was 49%.

From ChEMBL document CHEMBL1154477, “1,2,3-Triazol-carboxanilides and 1,2,3-triazol-(N-benzyl)-carboxamides as BK-potassium channel activators. XII” (Eur J Med Chem, 2008)
